This is a sample that favours compounds with a hit; in the whole collection about 4.8% have one here.
ALR inh – inhibitors of human sulfhydryl oxidase ALR; P55789; purified ALR, DTT oxidation, H2O2 HRP-luminol luminescence; inhibition, % (no concentration beside the values); 3.8% of 290,000 active; AID 485317;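 active = mean replicate inhibition above about 79%, with every replicate also reaching it, limit read from the data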
Target sequence (P55789 whole entry, looked up): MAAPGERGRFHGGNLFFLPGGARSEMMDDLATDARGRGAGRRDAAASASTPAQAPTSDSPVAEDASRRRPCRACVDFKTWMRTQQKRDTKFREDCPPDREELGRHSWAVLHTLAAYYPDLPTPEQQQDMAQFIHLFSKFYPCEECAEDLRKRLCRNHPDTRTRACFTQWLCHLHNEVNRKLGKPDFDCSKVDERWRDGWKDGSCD
Calb FLC – affects C. albicans growth with fluconazole. growth inhibition, % (test concentration not listed). C. albicans CaCi-2 (fluconazole-resistant clinical isolate) + fluconazole, Alamar Blue growth, 48 h. 0.57% of 300,000 active;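 active = growth inhibition above about 58% in most replicates, limit read from the data, passing the limit was not always enough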;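 note: all wells also contain fluconazole at 8 µg/ml as a sub-toxic cotreatment; 0% = median of DMSO wells and 100% = median of geldanamycin control wells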
ATG4B inhibitor – inhibitors of human ATG4B cysteine protease | Q9Y4P1 | ATG4B cleavage of LC3-PLA2, NBD-HPC fluorescence, 1 h | AID 504462 | inhibition, % at 8.33 µM | 0.51% of 340,000 active; in the data active = inhibition above about 40%
NLRP3 yeast inh – NALP3 inhibition in yeast. inhibition, % at 10 µM. Yeast reconstituted NLRP3/ASC/caspase-1, beta-gal luminescence, 24 h. 0.39% of 330,000 active;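 active = inhibition of 50% or more; inactive = inhibition below 50%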;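 note: plate controls were induced DMSO wells for no effect and uninduced yeast grown without galactose for full effect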
NALP1 inh – blocks the NALP1 inflammasome reconstituted in yeast; 0.61% of 280,000 active; AID 2071; S. cerevisiae NALP1/ASC/caspase-1 growth, X-gal OD620, 72 h; inhibition, % at 10 µM; in the data active = inhibition mostly above about 24%, no sharp cut-off; inactive = mostly below about 32%
UCH37 inh – inhibitors of human deubiquitinating enzyme UCH37; purified proteasome/UCH37, Ub-AMC cleavage fluorescence; inhibition, % (concentration not given with the values); 0.33% of 330,000 active;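 active = mean inhibition over replicate wells above about 20%, limit read from the data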;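 note: 0% = compound-free wells with enzyme and 100% = wells lacking proteasome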
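Material: human UCH37 enzyme supplied as purified proteasome complex / Amount: 0.15 nM proteasome as dispensed / Buffer or medium: pH 7.4 Tris-HCl (50 mM) with ovalbumin, ATP-MgCl2, DTT / Times: preincubation 30 min, reaction 25 min, room temperature / Technique: AMC fluorescence from Ub-AMC cleavage, excitation 355 nm, emission 460 nm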
* hit, by the source's call; ? = inconclusive; / = no result given.

SMILES	ALR inh	Calb FLC	ATG4B inhibitor	NLRP3 yeast inh	NALP1 inh	UCH37 inh
CCOC(=O)c1sc(N2C(=O)C(O)=C(C(=O)c3ccco3)C2c2cccc(Cl)c2)nc1C (configuration not stated)	/	71	/	-4	12	/
CCOCCCNCc1cn(-c2ccc(F)cc2F)nc1-c1ccccc1C	-1	-19	4	12	27*	-5
Cc1ccc(NC(=O)CSc2nc(N)cc(=O)[nH]2)cc1S(=O)(=O)N1CCCCCC1	99*	/	-6	7	/	3
O=C(CSc1nc2ccccc2s1)N1CCN(C(=O)c2ccco2)CC1	99*	-6	-7	-2	9	-5
COc1ccc(OC)c(/C(C)=N/Nc2ccc(C(=O)O)cc2)c1	99*	6	-7	18	1	/
CCOc1ccc(N2CC(C(=O)Nc3ccccc3N3CCCC3)CC2=O)cc1 (configuration not stated)	94*	3	3	15	1	/
O=C(NN=Cc1cccc(Cl)c1)c1ccc(Cn2cc(Br)c([N+](=O)[O-])n2)o1	/	/	/	/	/	3
S=c1[nH]nc(-c2cccs2)n1N=Cc1c(Cl)cccc1Cl	/	/	/	/	/	6
COc1ccc(Cl)cc1Nc1nc(-c2sc(NC(=O)c3ccccc3)nc2C)cs1	44	-7	/	-3	5	/
O=C1CCCCC1C(Nc1ccc(Cl)cc1)c1ccccc1 (configuration not stated)	98*	?	5	-7	15	8
Cc1c(OCc2nn[nH]n2)ccc2c3c(c(=O)oc12)CCC(C)C3 (configuration not stated)	98*	-6	9	-3	-11	-94
C/C(=N\NC(=O)COc1ccccc1)c1ccc(O)cc1	100*	-14	10	18	14	/
CCOc1ccc(Cl)cc1S(=O)(=O)N1CCN(c2ccc(C)c(C)c2)CC1	-12	5	-5	17	6	6
CCC(=O)n1nc(-c2ccc(OC)cc2)nc1N	5	-1	0	6	24*	-1
Oc1ccc(/C=N/N2CCCCC2)c(O)c1	98*	4	5	-6	22	/
COc1ccc(/C=N/NC(=O)c2ccc(-c3ccccc3)cc2)cc1O	33	83*	-24	17	16	/
Cc1cc(C)c(NC(=O)C2CCCCN2C)c(C)c1 (configuration not stated)	-4	-6	6	5	40*	4
O=C(O)Cc1ccc(C(=O)CSc2ccccc2)s1	98*	-1	-5	11	-3	6
Cc1cc(C)n(CC(=O)NN=Cc2cccc([N+](=O)[O-])c2)n1	/	/	/	/	/	1
Cc1ccc(-n2c(C)cc(C=NNC(=O)c3ccncc3)c2C)c(C)c1	/	/	/	/	/	7
O=[N+]([O-])c1ccccc1/C=C/C=NN1CCCCC1	/	/	/	/	/	1
CC1(C)CC(=O)C=C(Nc2ccc(Cl)cc2)C1	5	1	-2	-11	18	4
CCc1nc(N(CC)CC)c2oc3ccccc3c2n1	-5	0	35	20	/	0
Nn1c(SCC(=O)Nc2ccc3c(c2)OCCO3)nnc(CCC(=O)O)c1=O	93*	-2	-7	6	2	-3
COc1ccc(C(=O)Nc2ccc(N3CCN(c4ccc(OC)cc4)CC3)c(C#N)c2)cc1	-3	0	-7	5	6	/
SMILES	ALR inh	Calb FLC	ATG4B inhibitor	NLRP3 yeast inh	NALP1 inh	UCH37 inh
O=C(N/N=C/c1ccc(O)cc1)c1ccncc1	99*	5	-1	4	16	/
Oc1ccc(C=NNc2nccnc2Cl)c(O)c1	/	/	/	/	/	6
CC(CCC(=O)O)C1CCC2C3CCC4C[C@H](O)CCC4(C)C3CC(=O)C12C (some centres not stated)	-1	-17	2	15	-4	4
Oc1ccc(C2C[C@H]3CC[C@@H]2C3)cc1O (some centres not stated)	99*	16	0	2	27	2
C=C(C)C(=O)NNc1ccccc1	31	-29	-5	9	27*	1
Cc1[nH]c2ccccc2c1C(C[N+](=O)[O-])c1cccs1 (configuration not stated)	59	-12	-13	-8	-15	0
COc1ccc(C)cc1NC(=S)NNC(=O)c1ccccc1Cl	77*	/	5	6	-15	2
CCCCCCCCCOC(=O)C(CC(=O)O)N1CCOCC1 (configuration not stated)	29	-23	2	20	45*	1
COc1ccc(/C(O)=C2/C(=O)C(=O)N(CCCN(C)C)C2c2ccc(Cl)cc2)cc1OC (configuration not stated)	/	1	-6	33	/	24*
